Consider three molecules from ChEMBL document CHEMBL4433213, “Investigation on 2',3'-O-Substituted ATP Derivatives and Analogs as Novel P2X3 Receptor Antagonists” (ACS Med Chem Lett, 2019).

Each structure is given as a SMILES string. Calls of active or inactive are those of the source. The rule behind the calls is not given here.

By inhibition is commonly meant the drop in the measured response relative to a control, in per cent. In general, IC50 refers to the concentration that inhibits the measured activity by half.

Assay [1] deals with T1, P2X purinoceptor 2 (Homo sapiens) (UniProt Q9UBL9).
T1 sequence (whole entry): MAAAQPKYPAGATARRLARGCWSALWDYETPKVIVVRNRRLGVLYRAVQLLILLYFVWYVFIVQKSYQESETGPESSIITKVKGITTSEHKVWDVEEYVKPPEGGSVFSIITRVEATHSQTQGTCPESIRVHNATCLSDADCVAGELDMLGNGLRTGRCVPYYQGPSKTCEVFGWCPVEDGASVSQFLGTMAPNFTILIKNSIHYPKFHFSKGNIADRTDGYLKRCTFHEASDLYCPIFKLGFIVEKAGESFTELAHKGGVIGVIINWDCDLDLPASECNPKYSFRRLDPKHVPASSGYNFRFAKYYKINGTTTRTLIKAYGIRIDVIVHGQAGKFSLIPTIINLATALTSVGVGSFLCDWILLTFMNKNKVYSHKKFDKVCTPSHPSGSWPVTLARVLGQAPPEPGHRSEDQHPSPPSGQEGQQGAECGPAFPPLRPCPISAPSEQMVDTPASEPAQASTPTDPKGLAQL
The assay can be described thus: Antagonist activity at human P2X2R transfected in human 1321N1 cells assessed as inhibition of ATP-induced calcium influx relative to control. Conditions: concentration not given here. The class given is cell-based. The essentials: (§1)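 1321N1 astrocytoma cells stably expressing human P2X1, P2X2, P2X3 or P2X4 receptor. Calcium influx was induced by ATP at the EC80 for each subtype. Results are given as IC50 (μM) or % inhibition at the indicated concentration.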

In another assay the target is T2, P2X purinoceptor 4 (Homo sapiens, UniProt Q99571).
T2 sequence (Q99571 whole entry): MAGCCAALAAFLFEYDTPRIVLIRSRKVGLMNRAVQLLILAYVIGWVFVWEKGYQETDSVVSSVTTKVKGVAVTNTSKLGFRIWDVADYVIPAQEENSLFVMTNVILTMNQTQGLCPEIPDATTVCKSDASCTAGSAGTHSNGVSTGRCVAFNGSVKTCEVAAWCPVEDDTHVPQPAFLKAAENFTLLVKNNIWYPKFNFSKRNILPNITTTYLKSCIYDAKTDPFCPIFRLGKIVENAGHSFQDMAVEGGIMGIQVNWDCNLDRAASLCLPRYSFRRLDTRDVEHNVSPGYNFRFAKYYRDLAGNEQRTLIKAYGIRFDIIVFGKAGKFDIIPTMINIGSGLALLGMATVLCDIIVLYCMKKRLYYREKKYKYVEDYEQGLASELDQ
The assay can be described thus: Antagonist activity at human P2X4R transfected in human 1321N1 cells assessed as inhibition of ATP-induced calcium influx. The class given is cell-based. The essentials: as §1

In assay [2] the target is T3, P2X purinoceptor 7 (Homo sapiens) (UniProt Q99572).
T3 sequence (whole entry): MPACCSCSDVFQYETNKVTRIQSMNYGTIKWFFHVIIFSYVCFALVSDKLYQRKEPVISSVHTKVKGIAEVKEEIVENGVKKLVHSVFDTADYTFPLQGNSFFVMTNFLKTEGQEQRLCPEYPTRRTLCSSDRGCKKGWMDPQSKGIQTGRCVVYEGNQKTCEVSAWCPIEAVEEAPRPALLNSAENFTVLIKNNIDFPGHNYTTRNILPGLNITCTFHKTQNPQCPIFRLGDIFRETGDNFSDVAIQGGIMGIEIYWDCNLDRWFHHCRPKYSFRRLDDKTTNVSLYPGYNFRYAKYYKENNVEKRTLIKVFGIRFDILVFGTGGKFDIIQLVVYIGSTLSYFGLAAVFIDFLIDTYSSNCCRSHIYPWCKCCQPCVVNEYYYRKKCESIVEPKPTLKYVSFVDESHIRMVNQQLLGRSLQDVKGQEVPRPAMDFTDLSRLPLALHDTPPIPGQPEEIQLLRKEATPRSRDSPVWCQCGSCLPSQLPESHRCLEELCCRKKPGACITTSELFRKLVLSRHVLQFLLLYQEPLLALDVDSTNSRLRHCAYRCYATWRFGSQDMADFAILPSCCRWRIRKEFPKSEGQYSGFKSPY
The assay can be described thus: Antagonist activity at human P2X7R transfected in human 1321N1 cells assessed as inhibition of Bz-ATP-induced calcium influx relative to control. Conditions: concentration not given here. The class given is cell-based.

The target of a further assay is T4, P2X purinoceptor 1 (Homo sapiens, UniProt P51575).
T4 sequence (P51575 whole entry): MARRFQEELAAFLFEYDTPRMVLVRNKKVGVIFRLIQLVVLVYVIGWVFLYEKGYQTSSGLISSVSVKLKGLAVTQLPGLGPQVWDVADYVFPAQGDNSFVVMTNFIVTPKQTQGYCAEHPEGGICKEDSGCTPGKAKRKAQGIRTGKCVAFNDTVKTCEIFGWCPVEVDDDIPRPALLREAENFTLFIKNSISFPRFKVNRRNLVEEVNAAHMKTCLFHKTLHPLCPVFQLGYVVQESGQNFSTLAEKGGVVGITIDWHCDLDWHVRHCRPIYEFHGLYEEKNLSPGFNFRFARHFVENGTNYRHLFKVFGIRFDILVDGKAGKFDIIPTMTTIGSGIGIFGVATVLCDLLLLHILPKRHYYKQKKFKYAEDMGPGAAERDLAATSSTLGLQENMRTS
The assay can be described thus: Antagonist activity at human P2X1R transfected in human 1321N1 cells assessed as inhibition of ATP-induced calcium influx. The class given is cell-based. The gist of the method: as §1

Another assay concerns the target T5, P2X purinoceptor 3 (Mus musculus, UniProt Q3UR32).
T5 sequence (Q3UR32 whole entry): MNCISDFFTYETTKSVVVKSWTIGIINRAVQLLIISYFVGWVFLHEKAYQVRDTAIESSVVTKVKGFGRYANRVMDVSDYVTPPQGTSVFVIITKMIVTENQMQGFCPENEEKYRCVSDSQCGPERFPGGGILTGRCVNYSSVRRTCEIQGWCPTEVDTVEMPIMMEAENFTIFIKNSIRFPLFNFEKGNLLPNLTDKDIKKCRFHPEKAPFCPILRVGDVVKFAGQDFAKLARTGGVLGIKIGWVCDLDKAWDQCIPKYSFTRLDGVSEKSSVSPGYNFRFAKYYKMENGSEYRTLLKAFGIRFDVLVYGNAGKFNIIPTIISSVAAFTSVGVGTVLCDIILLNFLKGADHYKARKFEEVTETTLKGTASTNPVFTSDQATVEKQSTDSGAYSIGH
The assay can be described thus: Antagonist activity at P2X3R in mouse TG sensory neurons assessed as inhibition of P2X3R agonist alpha,beta-meATP-induced current at -65 mV holding potential by whole cell voltage clamp method. The essentials: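 Mouse trigeminal sensory neurons were recorded by whole-cell patch clamp. Test compound (0.001–10 μM) was applied before 10 μM α,β-meATP, and inhibition of the agonist-evoked P2X3 current was measured. IC50 was taken from concentration–inhibition curves. N = 5–6 cells.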

For the next assay, the target named is T6, P2X purinoceptor 2 (Homo sapiens, UniProt Q9UBL9).
T6 sequence (Q9UBL9 whole entry): T1 sequence (whole entry)
The assay can be described thus: Antagonist activity at human P2X2R transfected in human 1321N1 cells assessed as inhibition of ATP-induced calcium influx. It is filed as cell-based. The essentials:
as §1

For assay [3], the target named is T7, P2X purinoceptor 3 (Mus musculus) (UniProt Q3UR32).
T7 sequence (whole entry): T5 sequence (Q3UR32 whole entry)
The assay can be described thus: Agonist activity at P2X3R in mouse TG sensory neurons assessed as induction of channel current at 10 uM at -65 mV holding potential by whole cell voltage clamp method relative to alpha,beta-meATP.

In the case of `Nc1ncnc2c1ncn2[C@@H]1O[C@H](COP(=O)(O)OP(=O)(O)OP(=O)(O)O)[C@H]2OCO[C@H]21`, the inhibition in assay [1] stood at 36%; in assay [2], 21%. For the same molecule, the concentration for half-maximal inhibition (IC50) on P2X purinoceptor 4 is above 100 µM; at P2X purinoceptor 1, above 100 µM; on P2X purinoceptor 3, above 1 µM; on P2X purinoceptor 2 it was above 100 µM. In addition, the outcome in assay [3] was inactive.
For `Nc1ncnc2c1ncn2[C@@H]1O[C@H](COP(=O)(O)CP(=O)(O)OP(=O)(O)O)[C@H]2OC3(CCCCC3)O[C@H]21`, the inhibition in assay [1] was 9%; in assay [2] it was -1%. For the same molecule, the IC50 at P2X purinoceptor 4 was above 100 µM; on P2X purinoceptor 1, above 100 µM; at P2X purinoceptor 3 it was 0.127 µM; at P2X purinoceptor 2 it was above 100 µM. In assay [3], the result was inactive.
`CC1(C)O[C@@H]2[C@H](O1)[C@@H](COP(=O)(O)OP(=O)(O)OP(=O)(O)O)O[C@H]2n1cnc2c(N)ncnc21`: the inhibition in assay [1] is 6%; in assay [2], 5%. The concentration for half-maximal inhibition (IC50) at P2X purinoceptor 4 is 48 µM; on P2X purinoceptor 1, 41.1 µM; on P2X purinoceptor 3 it was 0.024 µM; on P2X purinoceptor 2 it was above 100 µM. Besides, the result in assay [3] was inactive.
